# Measurements: ChEMBL document CHEMBL4190259, “Constituents of Polygala flavescens ssp. flavescens and Their Activity as Inhibitors of Human Lactate Dehydrogenase” (J Nat Prod, 2017)
# Target: L-lactate dehydrogenase A chain (Homo sapiens, UniProt P00338)
# Assay: Inhibition of human liver LDH5 using pyruvate as substrate and NADH as cofactor measured after 15 mins by fluorescence assay
# Summary of the method: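 Purified human LDH isoform 5, forward reaction (pyruvate to lactate) in 100 mM phosphate buffer pH 7.4 with 200 μM pyruvate and 40 μM NADH. Seven concentrations from 500 to 0.7 μM, each in duplicate, DMSO not above 4%. NADH consumption read by fluorescence (ex 340, em 460 nm) after 15 min. Compound background fluorescence or quenching subtracted. IC50 from concentration–response curves.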
row,IC50,SMILES
1,90.4 µM,COc1cc(/C=C/C(=O)OC[C@H]2O[C@H](O[C@]3(CO)O[C@H](CO)[C@@H](O)[C@@H]3OC(=O)/C=C/c3cc(OC)c(O)c(OC)c3)[C@H](O)[C@@H](O)[C@@H]2O)cc(OC)c1O
2,191 µM,COc1cc(/C=C/C(=O)OC[C@H]2O[C@H](O[C@]3(CO)O[C@H](CO)[C@@H](O)[C@@H]3OC(=O)/C=C/c3cc(OC)c(O)c(OC)c3)[C@H](O)[C@@H](O[C@@H]3O[C@H](CO)[C@@H](O)[C@H](O)[C@H]3O)[C@@H]2O)cc(OC)c1O
3,> 500 µM,CC(=O)OC[C@H]1O[C@H](O[C@]2(CO)O[C@H](COC(=O)c3ccccc3)[C@@H](O)[C@@H]2O)[C@H](O)[C@@H](O[C@@H]2O[C@H](CO)[C@@H](O)[C@H](O)[C@H]2O)[C@@H]1O
4,> 500 µM,COc1cc(/C=C/C(=O)OC[C@@]2(O)CO[C@@H](O[C@H]3[C@H](Oc4c(-c5ccc(O)c(O)c5)oc5cc(O)cc(O)c5c4=O)O[C@H](CO[C@@H]4O[C@@H](C)[C@H](O)[C@@H](O)[C@H]4O)[C@@H](O)[C@@H]3O)[C@@H]2O)cc(OC)c1O
5,> 500 µM,COc1cc(/C=C/C(=O)OC[C@@]2(O)CO[C@@H](O[C@H]3[C@H](Oc4c(-c5ccc(O)c(O)c5)oc5cc(O)cc(O)c5c4=O)O[C@H](CO[C@@H]4O[C@@H](C)[C@H](O)[C@@H](O)[C@H]4O)[C@@H](O)[C@@H]3O)[C@@H]2O)ccc1O

# Continued, molecule first:
row,SMILES,IC50
1,C[C@@H]1O[C@@H](OC[C@H]2O[C@@H](Oc3c(-c4ccc(O)c(O)c4)oc4cc(O)cc(O)c4c3=O)[C@H](O[C@@H]3OC[C@](O)(CO)[C@H]3O)[C@@H](O)[C@@H]2O)[C@H](O)[C@H](O)[C@H]1O,> 500 µM
2,C[C@@H]1O[C@@H](OC[C@H]2O[C@@H](Oc3c(-c4ccc(O)c(O)c4)oc4cc(O)cc(O)c4c3=O)[C@H](O[C@@H]3OC[C@](O)(COC(=O)c4ccccc4)[C@H]3O)[C@@H](O)[C@@H]2O)[C@H](O)[C@H](O)[C@H]1O,> 500 µM
3,O=C(OC[C@H]1O[C@@](CO)(O[C@H]2O[C@H](CO)[C@@H](O)[C@H](O[C@@H]3O[C@H](CO)[C@@H](O)[C@H](O)[C@H]3O)[C@H]2O)[C@@H](O)[C@@H]1O)c1ccccc1,> 500 µM
4,C[C@@H]1O[C@@H](OC[C@H]2O[C@@H](Oc3c(-c4ccc(O)c(O)c4)oc4cc(O)cc(O)c4c3=O)[C@H](O[C@@H]3OC[C@](O)(COC(=O)/C=C/c4ccc(O)cc4)[C@H]3O)[C@@H](O)[C@@H]2O)[C@H](O)[C@H](O)[C@H]1O,> 500 µM
5,CC(=O)O[C@@H]1[C@H](O[C@@H]2OC[C@](O)(CO)[C@H]2O)[C@@H](O[C@@H]2O[C@@H](C)[C@H](O)[C@@H](O)[C@H]2O)[C@H](OC(=O)[C@]23CCC(C)(C)C[C@H]2C2=CC[C@@H]4[C@@]5(C)C[C@H](O)[C@H](O[C@@H]6O[C@H](CO)[C@@H](O)[C@H](O)[C@H]6O)[C@@](C)(C(=O)O)[C@@H]5CC[C@@]4(C)[C@]2(C)CC3)O[C@H]1C,> 500 µM
6,C[C@@H]1O[C@@H](OC[C@H]2O[C@@H](Oc3c(-c4ccc(O)c(O)c4)oc4cc(O)cc(O)c4c3=O)[C@H](O)[C@@H](O)[C@@H]2O)[C@H](O)[C@H](O)[C@H]1O [RUTIN],> 500 µM
